Measurements collected from several papers.
Each line is one published result; the experiments were not run side by side.
Target: Cyclin-dependent kinase 13 (CDK13, Homo sapiens, UniProt Q14004)

Cc1c(C(=O)O)cc(-c2ccc(C3CCNCC3)cc2)c2ccc(-c3ccc(C(F)(F)F)cc3)cc12
remaining binding (binding; competition with immobilised ligand; 1 µM): 100%

CN(c1nccc(-c2cnn3ncccc23)n1)C1CC1
remaining binding (binding; 1 µM): 100%

CNC(=O)[C@@H]1CC[C@@H](n2c(-c3ccc4cnccc4c3)nc3ccc(C(=O)NCc4cccc(C(N)=O)c4)cc32)C1
remaining binding (binding; competition with immobilised ligand; 1 µM): 100%

O=C(c1ccc(Nc2ncc(Cl)c(-c3ccc(Cl)s3)n2)cc1)N1CCC(N2CCCC2)CC1
remaining binding (binding; competition with immobilised ligand; 1 µM): 18%

COc1cnc(Nc2cccc(S(N)(=O)=O)c2)nc1N1CCN(c2ccccc2)C(=O)C1
remaining binding (binding; competition with immobilised ligand; 1 µM): 94%

CCCCN(CCCC)C(=O)CN1C[C@H](c2cc(OC)c3c(c2)OCO3)[C@@H](C(=O)O)[C@@H]1CC(C)(C)CCC
remaining binding (cell-free assay; competition with immobilised ligand; 1 µM): 52.5%

O=C(Nc1c[nH]nc1C(=O)NC1CCNCC1)c1cc(F)cc(F)c1
remaining binding (binding; competition with immobilised ligand; 1 µM): 100%

CC(=O)c1c(NS(C)(=O)=O)c2cc(-c3ccc(Cl)cc3)c(-c3ccc(Cl)cc3Cl)nc2n(C)c1=O
remaining binding (cell-free assay; competition with immobilised ligand; 1 µM): 96%

O=C(c1ccc(Nc2nccc(-c3cc4ccccc4s3)n2)cc1)N1CCC(N2CCCC2)CC1
remaining binding (binding; competition with immobilised ligand; 1 µM): 92%

Cc1c[nH]c2nccc(Oc3c(F)cc(Nc4cc(Cl)nc(N)n4)cc3F)c12
remaining binding (cell-free assay; competition with immobilised ligand; 0.1 µM): 73%

COc1ccnn2ncc(-c3ccnc(N(C)C)n3)c12
remaining binding (binding; 1 µM): 69%

CN(C)C(=O)Cn1cc(-c2nc([C@@](C)(c3ccc(-c4cnc(N)nc4)cc3)C3CC3)no2)cn1
remaining binding (cell-free assay; competition with immobilised ligand; 1 µM): 83%

c1cnn2ncc(-c3ccnc(N4CCC45COC5)n3)c2c1
remaining binding (binding; 1 µM): 87%

c1cncc(-c2cccc(Nc3nccc(NC4CCCCC4)n3)c2)c1
remaining binding (binding; competition with immobilised ligand; 10 µM): 100%

N[C@H]1CCN(c2nccc(-c3cnn4ncccc34)n2)C1
remaining binding (binding; 1 µM): 64%

O=C(c1ccc(Nc2ncc(Cl)c(-c3cc4ccccc4s3)n2)cc1)N1CCC(N2CCCC2)CC1
remaining binding (binding; competition with immobilised ligand; 1 µM): 36%

C[C@@H]1CCN(c2nccc(-c3cnn4ncccc34)n2)C1
remaining binding (binding; 1 µM): 72%

CC(=O)C1=C(C)N(c2cccc(C(F)(F)F)c2)C(=O)N[C@@H]1c1ccc(C#N)nc1
remaining binding (cell-free assay; competition with immobilised ligand; 1 µM): 100%
